ChEMBL document CHEMBL3393003, “1,2,3,9b-Tetrahydro-5H-imidazo[2,1-a]isoindol-5-ones as a new class of respiratory syncytial virus (RSV) fusion inhibitors. Part 2: identification of BTA9881 as a preclinical candidate” (Bioorg Med Chem Lett, 2015)
≈ marks a conversion by molar mass, not a printed value. Calls of active or inactive are those of the source. The calls are words filed in the database; no cut-off is given here.

How the values were obtained:
[1] = system: Respiratory syncytial virus; test: Resistance index, ratio of EC50 for VP-14637 resistant respiratory syncytial virus Long expressing F protein D489Y mutant to EC50 for wild type Respiratory syncytial virus Long
[2] = Apparent volume of distribution in Sprague-Dawley rat at 2.1 mg/kg, iv; type: ADME, organism-based; parameters: dose 2.1 mg/kg, route intravenous; details: in vivo, read-out: Vz
How it was run: (§1)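 Male Sprague Dawley rats given one IV dose. 3.1 mg/kg: n = 1, in 40% propylene glycol, 10% ethanol and 0.4% Tween80 in water. 2.1 mg/kg: n = 2, in 20 mM citrate (pH 2.6) with 5% glucose and 10% DMSO. Total clearance, Vz and T1/2 derived from plasma levels.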

[3] = Half life in Sprague-Dawley rat at 21 mg/kg, po; type: ADME, organism-based; parameters: dose 21 mg/kg, route oral; details: in vivo
How it was run: (§2)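 Male Sprague Dawley rats, n = 2, oral dose as suspension with carboxymethylcellulose. Cmax (µM), T1/2 and F (%) derived from plasma levels.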

[4] = Oral bioavailability in Sprague-Dawley rat at 21 mg/kg; type: ADME, organism-based; details: in vivo
How it was run: as §2

[5] = Cmax in Sprague-Dawley rat at 21 mg/kg, po; type: ADME, organism-based; parameters: dose 21 mg/kg, route oral; details: in vivo
How it was run: as §2

[6] = Elimination half life in Sprague-Dawley rat at 2.1 mg/kg, iv; type: ADME, organism-based; parameters: dose 2.1 mg/kg, route intravenous; details: in vivo, read-out: beta t1/2 (converted)
How it was run: as §1

[7] = Total clearance in Sprague-Dawley rat at 2.1 mg/kg, iv; type: ADME, organism-based; parameters: dose 2.1 mg/kg, route intravenous; details: in vivo
How it was run: as §1

[8] = system: Respiratory syncytial virus; test: Antiviral activity against respiratory syncytial virus A2 infected in human Hep2 cells assessed as reduction in virus-induced cytopathic effect after 5 days by MTT assay; type: functional, organism-based; details: A2, HEp-2, 120 h
How it was run: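 HEp2 cells (1.0 × 10⁴/well) infected at low moi (RSV A2 at moi 0.01) and added to serial compound dilutions; incubated 5 days at 37 °C, 5% CO₂. CPE read by MTT (1 mg/ml) metabolism after 2 h incubation.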

[9] = Cytotoxicity against human Hep2 cells assessed as reduction in cell viability after 5 days by MTT assay; type: cell-based, HEp-2
How it was run: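 Uninfected HEp2 cells (1.0 × 10⁴/well) exposed to serial compound dilutions for 5 days at 37 °C, 5% CO₂. Viability read by MTT (1 mg/ml) metabolism after 2 h incubation.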

[10] = system: Respiratory syncytial virus; test: Potency shift index, ratio of EC50 for respiratory syncytial virus A2 infected in human Hep2 in presence of 1.5 mg/mL Alpha-1-acid glycoprotein to EC50 for respiratory syncytial virus A2 infected in human Hep2 in absence of Alpha-1-acid glycoprotein; type: functional
[11] = Plasma clearance in Sprague-Dawley rat at 2 mg/kg, iv; type: ADME, organism-based; parameters: dose 2 mg/kg, route intravenous
[12] = Apparent volume of distribution in Sprague-Dawley rat at 2 mg/kg, iv; type: ADME, organism-based; parameters: dose 2 mg/kg, route intravenous; details: in vivo, read-out: Vz
[13] = Elimination half life in Sprague-Dawley rat at 2 mg/kg, iv; type: ADME, organism-based; parameters: dose 2 mg/kg, route intravenous; details: in vivo, read-out: beta t1/2 (converted)
[14] = Oral bioavailability in Sprague-Dawley rat at 19 mg/kg; type: ADME, organism-based; details: in vivo
How it was run: (§3)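 Male Sprague Dawley rats, n = 2, oral dose as suspension in hydroxypropylmethylcellulose, in carboxymethylcellulose, or in 0.5% HPMC/0.5% benzyl alcohol/0.4% Tween80. Cmax (µM), T1/2 and F (%) derived from plasma levels.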

[15] = Apparent volume of distribution in Sprague-Dawley rat at 0.9 mg/kg, iv; type: ADME, organism-based; parameters: dose 0.9 mg/kg, route intravenous; details: in vivo, read-out: Vz
Plasma [16] = test: Drug metabolism in orally dosed Sprague-Dawley rat plasma assessed as formation of pyridine N-oxides level; type: ADME, organism-based; details: in vivo, po
[17] = Cmax in Sprague-Dawley rat at 19 mg/kg, po; type: ADME, organism-based; parameters: dose 19 mg/kg, route oral; details: in vivo
How it was run: as §3

[18] = Elimination half life in Sprague-Dawley rat at 19 mg/kg, po; type: ADME, organism-based; parameters: dose 19 mg/kg, route oral; details: in vivo, read-out: beta t1/2 (converted)
How it was run: as §3

[19] = Drug metabolism in orally dosed Sprague-Dawley rat urine assessed as formation of pyridine N-oxides level; type: ADME, organism-based; details: in vivo, po
Plasma [20] = test: Drug metabolism in iv dosed Sprague-Dawley rat plasma assessed as formation of pyridine N-oxides level; type: ADME, organism-based; details: in vivo
[21] = Plasma clearance in Sprague-Dawley rat at 0.9 mg/kg, iv; type: ADME, organism-based; parameters: dose 0.9 mg/kg, route intravenous
[22] = Elimination half life in Sprague-Dawley rat at 0.9 mg/kg, iv; type: ADME, organism-based; parameters: dose 0.9 mg/kg, route intravenous; details: in vivo, read-out: beta t1/2 (converted)
[23] = Drug metabolism in iv dosed Sprague-Dawley rat urine assessed as formation of pyridine N-oxides level; type: ADME, organism-based; details: in vivo
[24] = Plasma clearance in Sprague-Dawley rat at 5.1 mg/kg, iv; type: ADME, organism-based; parameters: dose 5.1 mg/kg, route intravenous
[25] = system: Respiratory syncytial virus; test: Antiviral activity against respiratory syncytial virus Long infected in human Hep2 cells assessed as reduction in virus-induced cytopathic effect after 5 days by MTT assay; type: functional, organism-based; details: HEp-2, 120 h
[26] = system: Respiratory syncytial virus; test: Antiviral activity against respiratory syncytial virus B1 infected in human Hep2 cells assessed as reduction in virus-induced cytopathic effect after 5 days by MTT assay; type: functional, organism-based; details: B1, HEp-2, 120 h
[27] = Apparent volume of distribution in Sprague-Dawley rat at 5.1 mg/kg, iv; type: ADME, organism-based; parameters: dose 5.1 mg/kg, route intravenous; details: in vivo, read-out: Vz
[28] = Lipophilicity, log D of the compound at pH 7.4 by chromatography; type: physicochemical; details: buffer
How it was run: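 Effective logD measured chromatographically on an LC-ABZ column, octanol-saturated mobile phase at pH 7.4.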

[29] = Kinetic solubility in isotonic phosphate buffer at pH 6.5 by nephelometry; type: physicochemical; details: read-out: Kinetic_solubility
How it was run: (§4)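 Compound dissolved in DMSO and added to 0.01 M HCl (pH 2) or pH 6.5 isotonic phosphate buffer, 1% final DMSO. Solubility range determined by nephelometry.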

[30] = Kinetic solubility in 0.01M HCl buffer at pH 2.0 by nephelometry; type: physicochemical; details: read-out: Kinetic_solubility
How it was run: as §4

[31] = Elimination half life in Sprague-Dawley rat at 5.1 mg/kg, iv; type: ADME, organism-based; parameters: dose 5.1 mg/kg, route intravenous; details: in vivo, read-out: beta t1/2 (converted)
[32] = system: Respiratory syncytial virus; test: Resistance index, ratio of EC50 for drug resistant respiratory syncytial virus Long expressing F protein Q494L mutant to EC50 for wild type Respiratory syncytial virus Long
[33] = system: Respiratory syncytial virus; test: Resistance index, ratio of EC50 for drug resistant respiratory syncytial virus B1 expressing F protein L141F mutant to EC50 for wild type Respiratory syncytial virus B1; type: functional
[34] = Apparent volume of distribution in Sprague-Dawley rat at 8.8 mg/kg, iv; type: ADME, organism-based; parameters: dose 8.8 mg/kg, route intravenous; details: in vivo, read-out: Vz
[35] = Oral bioavailability in dog; type: ADME, organism-based, Canis lupus familiaris; details: in vivo
[36] = system: Respiratory syncytial virus; test: Antiviral activity against respiratory syncytial virus A2 assessed as inhibition of early virus replication cycle by time of addition assay; type: functional, organism-based
[37] = system: Respiratory syncytial virus; test: Antiviral activity against respiratory syncytial virus A2 by yield reduction assay; type: functional, organism-based
[38] = Plasma clearance in Sprague-Dawley rat at 8.8 mg/kg, iv; type: ADME, organism-based; parameters: dose 8.8 mg/kg, route intravenous
[39] = system: Respiratory syncytial virus; test: Antiviral activity against respiratory syncytial virus A2 by plaque reduction assay; type: functional, organism-based
[40] = Elimination half life in Sprague-Dawley rat at 8.8 mg/kg, iv; type: ADME, organism-based; parameters: dose 8.8 mg/kg, route intravenous; details: in vivo, read-out: beta t1/2 (converted)

In the case of `Cc1nnnn1N/C=C1\C=CC(=O)C(C(C2=C/C(=C/Nn3nnnc3C)C=CC2=O)c2ccc(O)cc2)=C1` (stereo not drawn), the “Ratio EC50” value [1] is reported as >2174.

`O=C(c1ccc(F)nc1)N1CCN2C(=O)c3cc[n+]([O-])cc3C12c1ccc(Cl)cc1` (racemic) gave a Vd [2] of 1.2 L/kg, a half-life [3] of 20 h and a bioavailability [4] of 85%. The Cmax [5] was 2.5 µM, the half-life [6] was 1.7 h and the clearance [7] was 7.9 mL/min/kg. The EC50 [8] was 150 nM and the CC50 at 120 h [9] was > 17000 nM.

In the case of `O=C(c1ccc(F)cc1)N1CCN2C(=O)c3ccncc3C12c1ccc(Cl)cc1` (racemic), the “Ratio EC50” value [10] is reported as 7.2, the clearance [11] is reported as 2.7 mL/min/kg and the Vd [12] is reported as 6 L/kg. For the same compound, the half-life [13] was > 24 h.

With `Cn1cc(C(=O)N2CCN3C(=O)c4ccncc4C32c2ccc(Cl)cc2)c(C(F)(F)F)n1` (racemic) the “Ratio EC50” value [10] was 4.3, the bioavailability [14] was 38% and the Vd [15] was 1.9 L/kg. The Drug metabolism (Plasma [16]) was “metabolite_detected”, the Cmax [17] was 3.6 µM and the half-life [18] was 7.1 h. For the same compound, the Drug metabolism [19] was “metabolite_detected”, the Drug metabolism (Plasma [20]) was “metabolite_detected” and the clearance [21] was 4 mL/min/kg. The half-life [22] was 5.6 h, the Drug metabolism [23] was “metabolite_detected” and the EC50 [8] was 31 nM. The CC50 at 120 h [9] was > 16000 nM.

`O=C(c1ccc(F)nc1)N1CCN2C(=O)c3ccncc3[C@]12c1ccc(Cl)cc1` showed a bioavailability [14] of 75%, a clearance [24] of 4.3 mL/min/kg and an EC50 [25] of 130 nM. For the same compound, the EC50 [26] was 290 nM, the Vd [27] was 3.8 L/kg and the chromatographic logD [28] was 2.7. For the same compound, the solubility kinetic [29] was 25 µg/mL (≈ 61.2 µM), the Cmax [17] was 8.8 µM and the half-life [18] was 9.3 h. The solubility kinetic [30] was > 100 µg/mL, the half-life [31] was 11 h and the EC50 [8] was 75 nM.

With `Cc1ccc(CCCO)c(NCc2ccc3nc(NCCCN4CCOCC4)n(Cc4nc(C)ccc4O)c3c2)c1` the “Ratio EC50” value [32] was 11.5, the “Ratio EC50” value [33] was >3333 and the “Ratio EC50” value [1] was >10000.

Work on `O=C(c1ccc(F)cc1)N1CCN2C(=O)c3cc[n+]([O-])cc3C12c1ccc(Cl)cc1` (racemic) yielded a clearance [11] of 2.4 mL/min/kg, a Vd [12] of 1.3 L/kg and a half-life [13] of 6.5 h.

Work on `O=C(c1cccnc1)N1CCN2C(=O)c3ccncc3[C@]12c1ccc(Cl)cc1` [BTA-9881] yielded a bioavailability [14] of 100%, a Vd [34] of 1.7 L/kg and a bioavailability [35] of 100%. The EC50 [25] was 59 nM, the EC50 [26] was 160 nM and the “Ratio EC50” value [32] was 40. The Activity [36] was “Active”, the Activity [37] was “Active” and the chromatographic logD [28] was 2.1. The solubility kinetic [29] was 50 µg/mL (≈ 128 µM), the “Ratio EC50” value [33] was >100 and the Cmax [17] was 23 µM. The “Ratio EC50” value [1] was >1800, the half-life [18] was 4.5 h and the solubility kinetic [30] was > 100 µg/mL. For the same compound, the clearance [38] was 4.5 mL/min/kg, the EC50 [8] was 48 nM and the Activity [39] was “Active”. It also gave a half-life [40] of 4.5 h.
